Rows were chosen to be rich in hits. Some 1.1% of all compounds tested hit in one or more screens of this group.
ERp5 inh – inhibitors of human ERp5; Q15084; ERp5 insulin aggregation, absorbance 650 nm, 90 min; inhibition, % at 9.99 µM; 0.05% of 350,000 active; AID 651711;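 active = mean replicate inhibition above about 25%, with every replicate also reaching it, limit read from the data, passing the limit was not always enough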
CAL PDZ FP-1 – CAL PDZ (human) peptide binding inhibition; Q9HD26; purified CAL PDZ, TMR-peptide fluorescence polarization, 1 h; inhibition, % at 24.9 µM; 0.92% of 300,000 active; AID 602252;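 active = mean inhibition of at least 30% with at least half of replicates also reaching 30%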;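 also: 0% = DMSO neutral control and 100% = excess unlabeled competitor peptide PRC23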
Rin1 Abl inh – blocks binding of human Rin1 to Abl. TR-FRET Rin1/Abl binding, biochemical. inhibition, % at 7.35 µM. 0.4% of 360,000 active. AID 588664; in the data active = inhibition above about 5%, passing the limit was not always enough
PDI inh – blocks human protein disulfide isomerase activity. PDI insulin aggregation turbidity, A650, 90 min. inhibition, % at 10 µM. 0.052% of 350,000 active. P07237. AID 588391;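 active = mean inhibition across replicates of 30% or more, whatever share of single replicates reach that level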
Target sequence (P07237 whole entry, looked up): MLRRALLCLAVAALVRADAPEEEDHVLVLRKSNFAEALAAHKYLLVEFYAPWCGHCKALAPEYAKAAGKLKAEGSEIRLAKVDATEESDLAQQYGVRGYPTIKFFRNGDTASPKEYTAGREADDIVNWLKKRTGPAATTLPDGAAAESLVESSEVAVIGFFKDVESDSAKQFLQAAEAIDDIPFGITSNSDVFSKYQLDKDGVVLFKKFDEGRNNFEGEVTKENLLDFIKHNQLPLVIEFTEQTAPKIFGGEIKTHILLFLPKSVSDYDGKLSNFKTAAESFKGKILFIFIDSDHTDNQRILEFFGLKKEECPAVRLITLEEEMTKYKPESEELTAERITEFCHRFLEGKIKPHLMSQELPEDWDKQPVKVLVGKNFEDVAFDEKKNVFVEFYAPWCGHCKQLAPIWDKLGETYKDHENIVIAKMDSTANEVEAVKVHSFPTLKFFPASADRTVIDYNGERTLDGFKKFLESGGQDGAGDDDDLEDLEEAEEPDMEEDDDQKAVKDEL
ERAP1 HTS inh – blocks human ERAP1 aminopeptidase activity; Q9NZ08; recombinant ERAP1, Leu-AMC fluorescence, 60 min; inhibition, % at 10.7 µM; 0.15% of 340,000 active; AID 652197;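 active = mean replicate inhibition of at least 30%, or all replicates individually reaching that 30% level; inactive = mean below 30% and not every replicate reaching it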;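 also: 0% = neutral control wells and 100% = L-leucinethiol positive control wells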
CAL PDZ FP-2 – blocks peptide binding to human CAL PDZ domain | Q9HD26 | purified CAL PDZ, TMR-peptide fluorescence polarization, 1 h | inhibition, % at 20 µM | 0.02% of 330,000 active | AID 504414;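 active = highest replicate inhibition of at least 40%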;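 also: plate controls were DMSO neutral control wells for no effect and unlabeled competitor peptide control wells for full effect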
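System: purified tagged CAL PDZ domain construct (CerCALP). Schedule: 1 h incubation at room temperature before polarization reading. Medium: 25 mM sodium phosphate pH 7.4, 150 mM NaCl, TCEP, IgG, Thesit. Read-out: percent inhibition from loss of millipolarization. Measured by: FP readout, S and P plane fluorescence. Probe or stimulus: fluorescent TMR peptide probe.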
Rin1 Abl conf – Rin1-Abl interaction inhibition confirmation. inhibition, % at 7.35 µM. shares compounds with Rin1 Abl inh. TR-FRET Rin1-Abl binding, purified proteins. 49% of 1,300 active. AID 602124
GFP quencher – GFP fluorescence interference artifact; inhibition, % at 6.75 µM; 8.5% of 1,300 active; AID 602125; inhibitors/quenchers counterscreen; shares compounds with Rin1 Abl inh;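 also: ABL1-eGFP fusion protein alone without its partner RIN1-SBP; 0% = protein with vehicle and 100% = wells lacking protein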
GFP quench dose – quenches GFP in dose response, Rin1-Abl counter-screen; 230 tested, under 10 active; GFP fluorescence interference/quenching counterscreen; shares compounds with Rin1 Abl inh; AID 602182; IC50, µM; call rule not given here;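 also: ABL1-eGFP fusion protein alone without its RIN1 binding partner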
* marks the source's active call; other numbers are inactive results; x = no result shown. Rule as the data show it, unless noted: active = inhibition above about 6.5%; inactive = the rest.

SMILES	ERp5 inh	CAL PDZ FP-1	Rin1 Abl inh	PDI inh	ERAP1 HTS inh	CAL PDZ FP-2	Rin1 Abl conf	GFP quencher	others
O=C(C[C@H]1CC[C@H]2[C@@H](COC[C@@H](O)CN2S(=O)(=O)c2ccccc2)O1)NCCN1CCCC1	13.6	x	x	x	1.5	x	x	x
CCN(C(=O)C(C)OC(=O)C1C(C(=O)OC)=C(C)NC(C)=C1C(=O)OC)c1ccccc1 (centres undefined)	0.7	-4.0	2.9	21.8	7.1	-1.6	x	x
CCCCCCCC(=O)OCC(O)CO (centres undefined)	1.3	-0.6	3.2	-4.5	-0.3	-0.8	x	x
C[C@H]1CN([C@@H](C)CO)C(=O)c2cccc(NC(=O)C3CC3)c2O[C@@H]1CN(C)C(=O)Nc1ccc2c(c1)OCO2	1.8	x	x	x	1.8	x	x	x
CCS(=O)(=O)Nc1ccc2c(c1)C(=O)N(C)C[C@@H](OC)[C@@H](C)CN(C(=O)COC)[C@@H](C)CO2	2.5	x	x	x	2.6	x	x	x
CCN(CC)CCCNC(=O)C1c2ccccc2Oc2ccccc21	x	-2.0	5.0*	2.1	x	-0.6	0.7	-0.8
O=C(NC1CCCC1)c1ccc(CS(=O)Cc2ccccc2Cl)o1 (centres undefined)	-1.8	x	18.3*	9.5	-0.1	-0.7	-0.2	0.1
CO[C@H]1CN(C)C(=O)c2ccc(NS(=O)(=O)c3ccc(Cl)cc3)cc2OC[C@H](C)N(C)C[C@H]1C	4.5	x	x	x	-3.1	x	x	x
CCCCN1C(=O)NC2NC(=O)NC21 (centres undefined)	x	-2.9	96.7*	1.6	x	-2.6	98.7*	-1.9	GFP quench dose=>67.6
CC(=O)Nc1cc(OC(C)=O)c2nonc2c1OC(C)=O	x	-2.5	16.0*	-6.4	x	-1.4	0.4	4.6
O=C(C[C@@H]1CC[C@H](NC(=O)CC2CC2)[C@@H](CO)O1)NCC(F)(F)F	-3.0	x	x	x	-1.4	x	x	x
Cc1ccc(NC(=O)CSc2nnc3n2CCCCC3)cc1	x	-5.7	6.0*	9.5	x	-2.2	0.3	-1.7
Cc1nnc(SCCOc2ccccc2)s1	-3.7	4.9	11.2*	-1.8	-8.7	-1.3	7.9*	0.5
CN(CC1COCCO1)C(=O)c1cc(COc2c(F)cccc2F)on1 (centres undefined)	8.2	-0.2	1.7	-2.6	-6.3	-1.5	x	x
CCc1ccc(NC(=O)Cn2c(=O)oc3cc(S(=O)(=O)N4CCOCC4)ccc32)cc1	-3.8	x	8.1*	0.8	2.9	-0.1	1.5	-0.6
Cc1cc(NS(=O)(=O)c2ccc(NC(=S)NC(=O)c3ccc(F)cc3)cc2)no1	x	-3.5	1.9	-2.9	x	-0.2	x	x
Cc1nn(CC(=O)Nc2ccc(C(=O)N3CCCCC3)cc2)c(=O)c2ccccc12	x	3.8	11.9*	-32.6	x	x	13.3*	-0.1
Cc1ccccc1N1CC(C(=O)Nc2ccc(S(=O)(=O)N3CCCCC3)cc2)CC1=O (centres undefined)	-1.8	x	7.7*	8.1	0.2	-0.6	7.5*	-1.7
CCC(=O)N(C)C[C@H]1Oc2cc(C3=CCCC3)ccc2S(=O)(=O)N([C@@H](C)CO)C[C@H]1C	-1.6	x	x	x	-0.1	x	x	x
CCCNC(=O)Nc1cc(OC)c(OC)cc1Cc1nccc2cc(OC)c(OC)cc12	-0.6	-3.6	2.6	-0.9	0.7	-1.6	x	x
CCCCN(C(=O)c1cc2ccccc2o1)c1c(N)n(CC(C)C)c(=O)[nH]c1=O	x	-0.9	-0.8	-2.2	x	-2.0	x	x
Cc1cc(C)n(CC(=O)c2ccc(Cl)cc2)n1	-7.3	0.4	0.5	-0.8	0.0	-1.5	x	x
CCC(=O)N1[C@@H]2Cn3c(ccc(/C=C/c4ccccc4)c3=O)[C@H]1[C@@H](C(=O)N1CCOCC1)[C@@H]2CO	1.2	x	x	x	2.4	x	x	x
COCCn1c(C)cc(C2=NNC(=Nc3ccc(OC)cc3)SC2)c1C	x	-5.7	1.8	-1.3	x	0.4	x	x
CC(=O)NS(=O)(=O)c1ccc(NS(=O)(=O)c2ccc(F)cc2)cc1	x	-0.4	5.8*	-1.2	x	-1.2	-2.8	1.6
SMILES	ERp5 inh	CAL PDZ FP-1	Rin1 Abl inh	PDI inh	ERAP1 HTS inh	CAL PDZ FP-2	Rin1 Abl conf	GFP quencher	others
CCOC(=O)c1c(NC(=O)CN(C)C2CCN(C)CC2)sc(C(=O)Nc2ccccc2)c1C	4.7	0.5	7.6*	2.3	-3.2	-3.7	-1.0	-0.5
Cc1cccc(N2CC(C(=O)Nc3ccc(S(=O)(=O)N4CCCCC4)cc3)CC2=O)c1C (centres undefined)	0.8	-0.5	13.2*	2.0	2.2	-2.3	13.0*	0.2
CCCCN1C(=O)N(C)C2NC(=O)NC21 (centres undefined)	x	x	66.1*	1.9	x	-1.2	75.5*	1.4	GFP quench dose=>67.4
O=C(COC(=O)c1cccnc1)Nc1ccc(F)cc1	x	-1.9	5.7*	-1.5	x	0.9	-2.1	-0.4
O=S(=O)(Nc1c(S(=O)(=O)c2ccccc2)c2nc3ccccc3nc2n1C1CCCCC1)c1ccccc1	-0.7	-3.8	9.8*	-15.7	-3.8	-1.3	-3.8	0.1
O=C(NC1CCN(Cc2ccccc2)CC1)c1ccc2c(c1)[nH]c(=O)n2Cc1ccc(F)cc1	-2.6	0.6	10.2*	-2.7	5.7	-0.7	12.6*	0.4
CN1CCN(C(=O)CSc2nc(-c3ccncc3)ccc2C#N)CC1	x	5.2	10.4*	3.2	x	-1.7	17.2*	2.9	GFP quench dose=>67.5
Cc1ccc(C(C)NC(=O)C23CC4CC(CC(C4)C2)C3)cc1 (centres undefined)	2.0	5.1	6.0*	2.7	5.9	0.7	-0.3	-1.4
CC(=O)Nc1nonc1NC(C)=O	x	-3.4	-2.4	1.4	x	0.6	x	x
Cc1nc(-c2ccc(C(=O)N3CCCC3)cc2)cs1	-9.8	-0.8	6.2*	1.6	-2.4	0.6	-1.2	0.2
COc1ccc2c3c([nH]c2c1)[C@@H](CO)N(Cc1ccccc1Cl)CC31CN(C(C)=O)C1	-1.6	x	x	x	-1.9	x	x	x
O=C(NNC(=O)c1ccc[nH]1)c1cccc(C(F)(F)F)c1	-3.3	-3.7	-0.2	-8.7	0.8	-2.1	x	x
CCCC(=O)Nc1ccc2c(c1)C(=O)N(C)[C@H]1CC[C@@H](CC(=O)Nc3ccccc3)O[C@@H]1CO2	-5.0	x	x	x	-0.5	x	x	x
CCN=c1scc(C)n1/N=C/c1ccc(O)c(O)c1O	x	1.5	19.6*	-5.2	x	1.8	16.0*	11.9*
Cc1ccc(C(=O)NCCN2C3=NC[C@@H](Cc4ccccc4)N3C[C@H]2Cc2ccc(O)cc2)cc1Br	-1.1	-0.7	2.1	0.9	-13.0	-11.4	x	x
C[C@H](CO)N1C[C@H](C)[C@@H](CN(C)C(=O)c2ccccc2)Oc2cc(C#CC3CC3)ccc2S1(=O)=O	2.7	x	x	x	-0.2	x	x	x
